# Measurements as given in ChEMBL document CHEMBL4321823, “Benzyl Phenylsemicarbazides: A Chemistry-Driven Approach Leading to G Protein-Biased Dopamine D4 Receptor Agonists with High Subtype Selectivity” (J Med Chem, 2019).
# pEC50, pKi: −log10 of the molar value.
# What was measured:
# D(2) dopamine receptor [1] = target: T1, D(2) dopamine receptor (Homo sapiens, UniProt P14416); assay: Displacement of [3H] Spiperone from human D2S receptor expressed in CHO cells by competitive radioligand binding assay; type: cell-based
# T1 sequence (P14416 whole entry): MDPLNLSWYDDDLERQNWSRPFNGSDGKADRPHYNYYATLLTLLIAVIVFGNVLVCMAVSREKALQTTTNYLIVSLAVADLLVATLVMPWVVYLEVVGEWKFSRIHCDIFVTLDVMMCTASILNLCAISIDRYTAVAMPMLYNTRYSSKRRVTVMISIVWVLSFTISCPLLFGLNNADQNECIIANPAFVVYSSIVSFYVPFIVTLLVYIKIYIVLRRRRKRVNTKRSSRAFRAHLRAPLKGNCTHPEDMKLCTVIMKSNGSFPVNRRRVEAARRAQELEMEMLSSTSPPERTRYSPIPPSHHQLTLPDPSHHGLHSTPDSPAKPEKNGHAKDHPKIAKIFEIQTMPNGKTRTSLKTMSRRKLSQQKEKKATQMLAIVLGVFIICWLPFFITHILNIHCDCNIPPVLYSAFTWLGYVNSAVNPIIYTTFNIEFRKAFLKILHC
# [2] = target: T2, Alpha-1A adrenergic receptor (Homo sapiens, UniProt P35348); assay: Displacement of [3H] prazosin from alpha1A adrenergic receptor (unknown origin)
# T2 sequence (P35348 whole entry): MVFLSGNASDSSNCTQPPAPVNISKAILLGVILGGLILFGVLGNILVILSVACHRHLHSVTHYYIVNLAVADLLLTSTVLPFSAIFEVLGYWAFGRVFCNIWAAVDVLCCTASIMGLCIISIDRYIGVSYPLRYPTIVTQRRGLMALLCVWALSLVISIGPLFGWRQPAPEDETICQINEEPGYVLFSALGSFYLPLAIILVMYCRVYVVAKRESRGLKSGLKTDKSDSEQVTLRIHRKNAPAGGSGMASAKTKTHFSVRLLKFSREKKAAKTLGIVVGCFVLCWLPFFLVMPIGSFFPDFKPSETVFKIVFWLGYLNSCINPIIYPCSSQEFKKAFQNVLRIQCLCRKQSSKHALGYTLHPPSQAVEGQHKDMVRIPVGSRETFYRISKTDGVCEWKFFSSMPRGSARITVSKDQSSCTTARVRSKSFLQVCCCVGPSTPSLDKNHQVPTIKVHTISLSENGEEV
# [3] = target: T3, Alpha-2A adrenergic receptor (Homo sapiens, UniProt P08913); assay: Displacement of [3H] RX821002 from alpha2A adrenergic receptor (unknown origin)
# T3 sequence (P08913 whole entry): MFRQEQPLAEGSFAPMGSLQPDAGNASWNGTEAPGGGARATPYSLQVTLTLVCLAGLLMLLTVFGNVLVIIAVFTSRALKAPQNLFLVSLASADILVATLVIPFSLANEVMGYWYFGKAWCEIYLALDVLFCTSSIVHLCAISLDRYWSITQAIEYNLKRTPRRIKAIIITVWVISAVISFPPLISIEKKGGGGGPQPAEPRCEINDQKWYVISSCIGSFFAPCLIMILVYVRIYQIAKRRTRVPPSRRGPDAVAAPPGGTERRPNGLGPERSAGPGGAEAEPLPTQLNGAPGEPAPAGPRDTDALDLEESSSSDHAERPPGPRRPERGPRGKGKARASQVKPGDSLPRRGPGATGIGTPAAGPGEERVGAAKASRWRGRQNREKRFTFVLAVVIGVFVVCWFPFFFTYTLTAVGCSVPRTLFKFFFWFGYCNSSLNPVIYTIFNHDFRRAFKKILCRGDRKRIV
# D(1A) dopamine receptor = D(1A) dopamine receptor (Homo sapiens, UniProt P21728); assay: Displacement of [3H] SCH23390 from D1 receptor (unknown origin)
# Chain of D(1A) dopamine receptor (P21728 whole entry): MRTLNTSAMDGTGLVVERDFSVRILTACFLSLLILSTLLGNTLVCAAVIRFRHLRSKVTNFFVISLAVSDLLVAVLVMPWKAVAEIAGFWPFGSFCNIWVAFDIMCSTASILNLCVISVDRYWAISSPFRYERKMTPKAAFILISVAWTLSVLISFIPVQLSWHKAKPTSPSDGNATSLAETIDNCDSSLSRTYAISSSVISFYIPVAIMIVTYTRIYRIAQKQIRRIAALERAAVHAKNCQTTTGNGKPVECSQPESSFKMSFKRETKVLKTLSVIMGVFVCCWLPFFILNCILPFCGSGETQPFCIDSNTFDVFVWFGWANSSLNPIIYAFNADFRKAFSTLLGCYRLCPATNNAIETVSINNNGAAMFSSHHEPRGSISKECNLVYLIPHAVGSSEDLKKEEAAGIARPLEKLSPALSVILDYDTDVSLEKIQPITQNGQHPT
# Homo sapiens [4] = species on record: Homo sapiens; assay: Selectivity index, ratio of Ki for displacement of [3H] prazosin from alpha1A adrenergic receptor to Ki for displacement of [3H] Spiperone from human D4.4 receptor expressed in CHO cells; type: cell-based
# D(1B) dopamine receptor = D(1B) dopamine receptor (Homo sapiens, UniProt P21918); assay: Displacement of [3H] SCH23390 from D5 receptor (unknown origin)
# Chain of D(1B) dopamine receptor (P21918 whole entry): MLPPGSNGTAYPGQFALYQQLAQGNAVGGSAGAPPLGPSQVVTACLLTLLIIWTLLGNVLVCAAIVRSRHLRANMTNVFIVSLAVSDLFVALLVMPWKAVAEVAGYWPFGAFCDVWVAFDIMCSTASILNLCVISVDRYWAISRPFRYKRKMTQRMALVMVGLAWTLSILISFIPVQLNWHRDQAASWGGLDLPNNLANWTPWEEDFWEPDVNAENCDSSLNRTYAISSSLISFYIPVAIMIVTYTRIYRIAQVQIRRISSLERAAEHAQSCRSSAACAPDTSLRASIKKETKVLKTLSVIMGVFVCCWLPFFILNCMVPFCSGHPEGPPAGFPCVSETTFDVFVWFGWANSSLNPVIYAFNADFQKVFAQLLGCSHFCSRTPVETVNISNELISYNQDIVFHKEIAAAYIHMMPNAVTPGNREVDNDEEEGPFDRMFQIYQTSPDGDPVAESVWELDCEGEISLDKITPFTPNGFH
# [5] = target: T4, Muscarinic acetylcholine receptor M1 (Homo sapiens, UniProt P11229); assay: Displacement of [3H] NMS from muscarinic M1 receptor (unknown origin)
# T4 sequence (P11229 whole entry): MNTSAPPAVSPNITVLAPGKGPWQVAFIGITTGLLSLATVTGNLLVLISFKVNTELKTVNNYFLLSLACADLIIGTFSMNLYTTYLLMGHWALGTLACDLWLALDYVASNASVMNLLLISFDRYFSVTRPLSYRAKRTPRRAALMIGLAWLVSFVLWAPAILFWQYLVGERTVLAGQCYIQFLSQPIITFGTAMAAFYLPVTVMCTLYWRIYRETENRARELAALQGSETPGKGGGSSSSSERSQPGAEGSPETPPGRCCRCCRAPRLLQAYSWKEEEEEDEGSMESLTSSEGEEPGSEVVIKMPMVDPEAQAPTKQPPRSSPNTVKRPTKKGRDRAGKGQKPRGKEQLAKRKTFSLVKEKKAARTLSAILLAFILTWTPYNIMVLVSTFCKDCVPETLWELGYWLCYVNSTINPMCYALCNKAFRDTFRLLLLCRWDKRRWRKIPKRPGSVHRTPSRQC
# Procedure, shortened: (§1)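 Radioligand competition binding; Ki given as mean ± SD from two individual experiments, each run in triplicate.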
# D(2) dopamine receptor [6] = target: T1, D(2) dopamine receptor; assay: Displacement of [3H] Spiperone from human D2L receptor expressed in CHO cells by competitive radioligand binding assay; type: cell-based
# [7] = target: Beta-1 adrenergic receptor (Homo sapiens, UniProt P08588); assay: Displacement of [3H] CGP12177 from beta1 adrenergic receptor (unknown origin)
# Chain of Beta-1 adrenergic receptor (P08588 whole entry): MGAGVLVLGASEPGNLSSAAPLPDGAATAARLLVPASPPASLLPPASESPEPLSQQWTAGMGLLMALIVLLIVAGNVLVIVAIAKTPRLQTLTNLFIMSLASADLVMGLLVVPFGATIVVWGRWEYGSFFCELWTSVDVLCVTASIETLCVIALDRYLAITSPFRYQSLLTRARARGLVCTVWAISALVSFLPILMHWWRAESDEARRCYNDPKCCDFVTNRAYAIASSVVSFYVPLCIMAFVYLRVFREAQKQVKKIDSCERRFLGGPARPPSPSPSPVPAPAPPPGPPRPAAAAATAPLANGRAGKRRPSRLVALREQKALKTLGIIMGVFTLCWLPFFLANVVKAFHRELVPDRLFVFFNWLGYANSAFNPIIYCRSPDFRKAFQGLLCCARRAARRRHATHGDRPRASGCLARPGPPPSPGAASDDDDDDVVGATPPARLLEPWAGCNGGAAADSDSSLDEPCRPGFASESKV
# Homo sapiens [8] = species on record: Homo sapiens; assay: Selectivity index, ratio of Ki for displacement of [3H] Spiperone from human D3 receptor expressed in CHO cells to Ki for displacement of [3H] Spiperone from human D4.4 receptor expressed in CHO cells; type: cell-based
# Procedure, shortened: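 Competition binding against [3H]spiperone on membranes of CHO cells stably expressing cloned human D2L, D2S, D3 or D4.4 receptors. Ki from monophasic curve fits; mean ± SEM of three to seven experiments, each in triplicate. Selectivity calculated as Ki(D2L, D2S or D3) divided by Ki(D4.4).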
# D(4) dopamine receptor [9] = target: T5, D(4) dopamine receptor (Homo sapiens, UniProt P21917); type: cell-based, HEK293
# T5 sequence (P21917 whole entry): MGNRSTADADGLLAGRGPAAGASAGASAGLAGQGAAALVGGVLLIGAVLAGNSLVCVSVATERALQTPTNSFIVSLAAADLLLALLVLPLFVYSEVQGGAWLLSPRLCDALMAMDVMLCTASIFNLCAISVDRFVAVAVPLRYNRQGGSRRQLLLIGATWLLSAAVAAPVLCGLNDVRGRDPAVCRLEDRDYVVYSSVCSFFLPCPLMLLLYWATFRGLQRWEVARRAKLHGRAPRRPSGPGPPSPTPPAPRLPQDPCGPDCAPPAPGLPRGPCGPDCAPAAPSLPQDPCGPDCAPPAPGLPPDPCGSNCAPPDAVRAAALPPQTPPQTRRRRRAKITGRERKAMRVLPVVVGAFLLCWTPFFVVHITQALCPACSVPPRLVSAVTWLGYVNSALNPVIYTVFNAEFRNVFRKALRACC
# D(4) dopamine receptor [10] = target: T5, D(4) dopamine receptor; assay: Displacement of [3H] Spiperone from human D4.4 receptor expressed in CHO cells by competitive radioligand binding assay; type: cell-based
# D(3) dopamine receptor = D(3) dopamine receptor (Homo sapiens, UniProt P35462); assay: Displacement of [3H] Spiperone from human D3 receptor expressed in CHO cells by competitive radioligand binding assay; type: cell-based
# Chain of D(3) dopamine receptor (P35462 whole entry): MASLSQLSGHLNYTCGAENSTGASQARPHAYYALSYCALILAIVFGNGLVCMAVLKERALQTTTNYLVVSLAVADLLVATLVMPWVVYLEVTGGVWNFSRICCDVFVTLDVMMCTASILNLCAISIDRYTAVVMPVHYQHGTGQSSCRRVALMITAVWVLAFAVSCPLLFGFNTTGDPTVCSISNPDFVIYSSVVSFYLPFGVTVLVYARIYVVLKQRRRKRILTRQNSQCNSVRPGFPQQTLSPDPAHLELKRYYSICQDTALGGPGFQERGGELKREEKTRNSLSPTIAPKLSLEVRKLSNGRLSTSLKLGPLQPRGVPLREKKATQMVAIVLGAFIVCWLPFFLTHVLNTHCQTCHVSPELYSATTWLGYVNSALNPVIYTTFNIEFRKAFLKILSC
# [11] = target: Muscarinic acetylcholine receptor M3 (Homo sapiens, UniProt P20309); assay: Displacement of [3H] NMS from muscarinic M3 receptor (unknown origin); procedure, shortened: as §1
# Chain of Muscarinic acetylcholine receptor M3 (P20309 whole entry): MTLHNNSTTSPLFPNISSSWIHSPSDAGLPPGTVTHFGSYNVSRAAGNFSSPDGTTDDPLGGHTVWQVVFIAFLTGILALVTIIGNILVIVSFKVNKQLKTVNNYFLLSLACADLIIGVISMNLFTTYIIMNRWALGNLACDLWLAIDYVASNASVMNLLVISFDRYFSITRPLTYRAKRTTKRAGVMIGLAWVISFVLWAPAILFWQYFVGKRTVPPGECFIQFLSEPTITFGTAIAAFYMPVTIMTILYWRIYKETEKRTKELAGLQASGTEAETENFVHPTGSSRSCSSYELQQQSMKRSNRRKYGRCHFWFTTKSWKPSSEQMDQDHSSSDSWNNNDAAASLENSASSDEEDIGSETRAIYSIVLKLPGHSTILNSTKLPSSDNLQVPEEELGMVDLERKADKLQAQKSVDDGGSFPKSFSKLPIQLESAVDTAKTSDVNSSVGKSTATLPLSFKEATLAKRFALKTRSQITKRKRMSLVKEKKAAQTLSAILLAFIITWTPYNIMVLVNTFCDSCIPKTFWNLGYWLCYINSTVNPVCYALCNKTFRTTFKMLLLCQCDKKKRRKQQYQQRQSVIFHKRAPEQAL
# [12] = target: Beta-2 adrenergic receptor (Homo sapiens, UniProt P07550); assay: Displacement of [3H] CGP12177 from beta2 adrenergic receptor (unknown origin)
# Chain of Beta-2 adrenergic receptor (P07550 whole entry): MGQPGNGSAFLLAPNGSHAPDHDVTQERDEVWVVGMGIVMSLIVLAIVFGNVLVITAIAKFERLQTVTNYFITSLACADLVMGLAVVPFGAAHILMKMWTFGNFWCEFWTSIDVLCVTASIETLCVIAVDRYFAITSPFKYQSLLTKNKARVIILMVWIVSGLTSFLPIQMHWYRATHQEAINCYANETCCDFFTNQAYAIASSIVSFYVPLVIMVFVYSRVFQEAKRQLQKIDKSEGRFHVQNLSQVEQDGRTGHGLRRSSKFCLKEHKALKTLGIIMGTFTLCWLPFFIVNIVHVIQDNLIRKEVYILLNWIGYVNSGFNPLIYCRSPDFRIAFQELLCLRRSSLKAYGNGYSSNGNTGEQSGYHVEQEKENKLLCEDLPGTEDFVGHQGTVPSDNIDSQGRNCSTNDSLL
compound,measurement,setting,value
COc1ccccc1N1CCN(CCCNC(=O)NN(Cc2ccc(F)cc2)c2ccccc2)CC1,pKi,D(2) dopamine receptor [1],6.96
same,pKi,[2],8.80
same,pKi,[3],6.07
same,pKi,D(1A) dopamine receptor,6.44
same,Ratio Ki,Homo sapiens [4],2.9
same,pKi,D(1B) dopamine receptor,6.00
same,pKi,[5],4.82
same,pKi,D(2) dopamine receptor [6],6.85
same,pKi,[7],< 4.30
same,Ratio Ki,Homo sapiens [8],560
same,pEC50,D(4) dopamine receptor [9],6.30
same,pKi,D(4) dopamine receptor [10],9.26
same,pKi,D(3) dopamine receptor,6.51
same,pKi,[11],4.43
same,pKi,[12],5.35
